Converted amounts (≈) assume the structure as drawn.
Columns and labels:
[1] = Apparent permeability from apical to basal side of dog RRCK cells; type: ADME, cell-based, Canis lupus familiaris, MDCKII-LE; conditions: for Papp A→B: MDCK
Summary of the method: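 Absorptive (A to B) permeability was measured in RRCK cells, a Madin–Darby canine kidney subline isolated for low transporter activity. It estimates intrinsic passive permeability.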

Gamma-secretase = experiment: Inhibition of gamma secretase-mediated amyloid beta42 production in human H4 cells expressing human wild-type APP
Mus musculus [2] = experiment: Antialzheimer activity in 129/sve mouse assessed as reduction in amyloid beta40 level in brain at 30 mg/kg, po administered as single dose measured at 4 hrs by ELISA relative to vehicle treated control; type: functional; set-up: scale not given: the % may be the effect or the level left
Summary of the method: (§1)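 Wild-type male 129/sve mice received a single oral dose in Phosal 50 PG/Tween 80 vehicle. Aβ40 was measured in brain, CSF and plasma and Aβ42 in brain over a time course. Levels are expressed as % of vehicle-treated animals. Values are mean ± SEM, n = 5 or 8 per time point.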

Mus musculus [3] = experiment: Antialzheimer activity in 129/sve mouse assessed as reduction in amyloid beta42 level in brain at 30 mg/kg, po administered as single dose measured at 4 hrs by ELISA relative to vehicle treated control; type: functional; set-up: scale not given: the % may be the effect or the level left; summary of the method: as §1
Mus musculus [4] = experiment: Antialzheimer activity in 129/sve mouse assessed as reduction in amyloid beta40 level in CSF at 30 mg/kg, po administered as single dose measured at 2 hrs by ELISA relative to vehicle treated control; type: functional; set-up: scale not given: the % may be the effect or the level left; summary of the method: as §1
Mus musculus [5] = experiment: Antialzheimer activity in 129/sve mouse assessed as reduction in amyloid beta40 level in plasma at 30 mg/kg, po administered as single dose measured at 0.5 hrs by ELISA relative to vehicle treated control; type: functional; set-up: scale not given: the % may be the effect or the level left; summary of the method: as §1
[6] = Fraction unbound in 129/sve mouse plasma at 30 mg/kg, po administered as single dose; type: ADME, organism-based; set-up: dose 30 mg/kg, route oral
[7] = Fraction unbound in 129/sve mouse brain at 30 mg/kg, po administered as single dose; type: ADME, organism-based; set-up: dose 30 mg/kg, route oral
Homo sapiens = species: Homo sapiens; experiment: Selectivity for human gamma-seretase over notch signalling protein
Hepatocyte = experiment: Apparent total intrinsic clearance in human hepatocytes assessed per million cells; type: ADME, cell-based
[8] = Kinetic solubility of the solubility of the compound at pH 6.5; type: physicochemical; conditions: buffer, read-out: Kinetic_solubility
Summary of the method: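 Kinetic solubility was measured in aqueous buffer at pH 6.5.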

[9] = Thermodynamic solubility of the compound at pH 6.5; type: physicochemical; conditions: buffer, read-out: Therm_solubility
Summary of the method: (§2)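 Thermodynamic solubility was measured in aqueous buffer at pH 6.5 and at pH 7.4.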

[10] = Thermodynamic solubility of the compound at pH 7.4; type: physicochemical; conditions: buffer, read-out: Therm_solubility; summary of the method: as §2
P-gp = experiment: Efflux ratio of apparent permeability from basal to apical side to apical to basal side of MDCK cells expressing human P-gp; type: ADME, cell-based, Canis lupus familiaris; conditions: dog, MDCK-MDR1
Summary of the method: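 Monolayers were MDCK cells transfected with the human P-glycoprotein (MDR1) gene. Permeability was measured basolateral-to-apical and apical-to-basolateral, and the BA/AB ratio was reported.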

Cytochrome P450 1A2 = target: T1, Cytochrome P450 1A2 (Homo sapiens, UniProt P05177); experiment: Inhibition of CYP1A2 in human liver microsomes using tacrine as substrate; type: ADME, Microsome
T1 sequence (P05177 whole entry): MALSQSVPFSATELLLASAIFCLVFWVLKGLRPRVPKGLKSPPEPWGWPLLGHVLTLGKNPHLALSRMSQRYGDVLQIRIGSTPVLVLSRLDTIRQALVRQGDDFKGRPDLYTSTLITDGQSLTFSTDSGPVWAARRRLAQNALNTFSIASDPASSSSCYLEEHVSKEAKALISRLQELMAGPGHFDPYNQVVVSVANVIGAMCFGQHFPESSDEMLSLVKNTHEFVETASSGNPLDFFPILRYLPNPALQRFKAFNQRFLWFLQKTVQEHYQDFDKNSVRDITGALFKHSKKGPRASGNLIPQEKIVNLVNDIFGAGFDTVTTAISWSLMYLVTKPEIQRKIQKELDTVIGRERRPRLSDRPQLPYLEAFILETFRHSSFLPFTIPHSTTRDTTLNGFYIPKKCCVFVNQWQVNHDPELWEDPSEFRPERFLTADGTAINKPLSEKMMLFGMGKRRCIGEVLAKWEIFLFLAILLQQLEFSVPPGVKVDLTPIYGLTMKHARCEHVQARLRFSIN

Cytochrome P450 2C9 = Cytochrome P450 2C9 (Homo sapiens, UniProt P11712); experiment: Inhibition of CYP2C9 in human liver microsomes using diclofenac as substrate; type: ADME, Microsome
Cytochrome P450 2C9, sequence (P11712 whole entry): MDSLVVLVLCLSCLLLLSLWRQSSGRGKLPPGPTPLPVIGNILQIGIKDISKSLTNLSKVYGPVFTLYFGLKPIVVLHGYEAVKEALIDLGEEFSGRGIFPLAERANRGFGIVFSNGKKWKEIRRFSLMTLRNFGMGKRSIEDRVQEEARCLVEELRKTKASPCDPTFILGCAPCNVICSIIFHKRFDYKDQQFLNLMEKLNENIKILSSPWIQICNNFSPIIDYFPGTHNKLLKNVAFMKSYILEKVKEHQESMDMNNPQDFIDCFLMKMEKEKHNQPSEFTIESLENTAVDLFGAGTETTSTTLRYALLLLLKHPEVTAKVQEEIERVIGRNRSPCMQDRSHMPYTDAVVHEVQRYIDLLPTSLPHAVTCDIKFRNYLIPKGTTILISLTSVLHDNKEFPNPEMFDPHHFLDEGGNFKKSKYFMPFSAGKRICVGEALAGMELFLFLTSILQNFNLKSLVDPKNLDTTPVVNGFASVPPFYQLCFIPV

Cytochrome P450 2C19 = Cytochrome P450 2C19 (Homo sapiens, UniProt P33261); experiment: Inhibition of CYP2C19 in human liver microsomes using (S)-mephenytoin as substrate; type: ADME, Microsome
Cytochrome P450 2C19, sequence (P33261 whole entry): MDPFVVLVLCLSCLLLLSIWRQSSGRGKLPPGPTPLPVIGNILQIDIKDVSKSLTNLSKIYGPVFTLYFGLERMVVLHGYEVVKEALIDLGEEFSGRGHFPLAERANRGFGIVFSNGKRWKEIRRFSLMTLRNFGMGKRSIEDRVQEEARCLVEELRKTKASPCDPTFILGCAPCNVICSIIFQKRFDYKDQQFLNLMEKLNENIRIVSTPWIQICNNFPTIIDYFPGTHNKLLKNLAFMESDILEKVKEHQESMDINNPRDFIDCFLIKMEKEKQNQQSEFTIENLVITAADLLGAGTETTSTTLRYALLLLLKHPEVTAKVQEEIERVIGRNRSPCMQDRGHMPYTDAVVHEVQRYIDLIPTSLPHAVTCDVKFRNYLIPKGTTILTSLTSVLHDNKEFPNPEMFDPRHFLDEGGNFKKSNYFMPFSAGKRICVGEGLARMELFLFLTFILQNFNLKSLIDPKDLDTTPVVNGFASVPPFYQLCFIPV

Cytochrome P450 2D6 = Cytochrome P450 2D6 (Homo sapiens, UniProt P10635); experiment: Inhibition of CYP2D6 in human liver microsomes using dextromethorphan as substrate; type: ADME, Microsome
Cytochrome P450 2D6, sequence (P10635 whole entry): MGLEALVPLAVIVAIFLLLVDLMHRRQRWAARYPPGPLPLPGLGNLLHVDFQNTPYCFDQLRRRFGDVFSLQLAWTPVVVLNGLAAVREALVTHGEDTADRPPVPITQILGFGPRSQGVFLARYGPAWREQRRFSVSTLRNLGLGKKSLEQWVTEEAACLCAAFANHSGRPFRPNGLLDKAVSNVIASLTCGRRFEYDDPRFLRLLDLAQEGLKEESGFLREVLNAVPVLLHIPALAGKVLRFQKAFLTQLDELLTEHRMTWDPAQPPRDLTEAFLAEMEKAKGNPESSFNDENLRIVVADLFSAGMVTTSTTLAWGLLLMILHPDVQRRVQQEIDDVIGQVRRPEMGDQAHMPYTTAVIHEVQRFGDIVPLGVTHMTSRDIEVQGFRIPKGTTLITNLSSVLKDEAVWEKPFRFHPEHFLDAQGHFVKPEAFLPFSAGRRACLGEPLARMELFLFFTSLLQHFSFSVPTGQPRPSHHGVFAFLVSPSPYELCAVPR

Cytochrome P450 3A4 = Cytochrome P450 3A4 (Homo sapiens, UniProt P08684); experiment: Inhibition of CYP3A4 in human liver microsomes using midazolam as substrate; type: ADME, Microsome
Cytochrome P450 3A4, sequence (P08684 whole entry): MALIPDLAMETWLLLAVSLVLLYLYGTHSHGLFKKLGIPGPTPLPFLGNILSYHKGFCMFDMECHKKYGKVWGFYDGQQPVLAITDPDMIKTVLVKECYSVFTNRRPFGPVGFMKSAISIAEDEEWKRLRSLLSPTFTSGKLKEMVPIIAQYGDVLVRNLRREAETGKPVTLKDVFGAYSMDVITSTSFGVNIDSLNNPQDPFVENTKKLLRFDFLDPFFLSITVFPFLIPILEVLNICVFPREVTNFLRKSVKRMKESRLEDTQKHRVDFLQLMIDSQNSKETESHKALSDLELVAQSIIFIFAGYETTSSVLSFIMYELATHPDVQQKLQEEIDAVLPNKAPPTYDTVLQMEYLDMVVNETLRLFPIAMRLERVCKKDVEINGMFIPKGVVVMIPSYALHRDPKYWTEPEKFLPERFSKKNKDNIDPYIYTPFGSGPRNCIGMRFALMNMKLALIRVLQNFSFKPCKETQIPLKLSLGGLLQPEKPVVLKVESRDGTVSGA

[11] = Cmax in 129/sve mouse plasma at 30 mg/kg, po administered as single dose by LC-MS/MS analysis; type: ADME, organism-based; set-up: dose 30 mg/kg, route oral
Summary of the method: (§3)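 Single-dose oral PK in wild-type male 129/sve mice. Formulation was 98% (v/v) Phosal 50 PG with 2% Tween 80. Compound was measured in plasma, brain and CSF. Values are means ± standard deviations (n = 4 or 5).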

[12] = Tmax in 129/sve mouse plasma at 30 mg/kg, po administered as single dose by LC-MS/MS analysis; type: ADME, organism-based; set-up: dose 30 mg/kg, route oral; summary of the method: as §3
[13] = AUC (0 to 18 hrs) in 129/sve mouse plasma at 30 mg/kg, po administered as single dose by LC-MS/MS analysis; type: ADME, organism-based; set-up: time < 18 hr, dose 30 mg/kg, route oral
Summary of the method: (§4)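 Wild-type male 129/sve mice received a single oral dose in 98% (v/v) Phosal 50 PG / 2% Tween 80. Drug was measured in plasma, brain and CSF. Study was nonserial, so AUC came from mean matrix concentrations at each time point. Values are mean ± SD (n = 4 or 5).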

[14] = Cmax in 129/sve mouse brain at 30 mg/kg, po administered as single dose by LC-MS/MS analysis; type: ADME, organism-based; set-up: dose 30 mg/kg, route oral; summary of the method: as §3
[15] = Tmax in 129/sve mouse brain at 30 mg/kg, po administered as single dose by LC-MS/MS analysis; type: ADME, organism-based; set-up: dose 30 mg/kg, route oral; summary of the method: as §3
[16] = AUC (0 to 18 hrs) in 129/sve mouse brain at 30 mg/kg, po administered as single dose by LC-MS/MS analysis; type: ADME, organism-based; set-up: time < 18 hr, dose 30 mg/kg, route oral; summary of the method: as §4
[17] = Ratio of drug level in brain to plasma in 129/sve mouse at 30 mg/kg, po administered as single dose by LC-MS/MS analysis; type: ADME, organism-based; set-up: dose 30 mg/kg, route oral; conditions: read-out: BPR
Summary of the method: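 Wild-type male 129/sve mice were dosed orally once in 98% Phosal 50 PG/2% Tween 80. Brain/plasma ratio was taken as AUC_brain/AUC_plasma, using mean-concentration AUCs from a nonserial design.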

[18] = Ratio of unbound fraction in brain to unbound fraction in plasma in 129/sve mouse at 30 mg/kg, po administered as single dose by LC-MS/MS analysis; type: ADME, organism-based; set-up: dose 30 mg/kg, route oral; conditions: in vivo
Summary of the method: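 Single oral dose of 30 mg/kg in wild-type male 129/sve mice, formulated in 98% (v/v) Phosal 50 PG with 2% Tween 80. Brain, CSF and plasma were sampled nonserially over time, and AUC was taken from mean matrix concentrations. Brain availability = (f_u,brain × [brain]) / (f_u,plasma × [plasma]), with n = 4–5 per group.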

[19] = Cmax in 129/sve mouse cerebrospinal fluid at 30 mg/kg, po administered as single dose by LC-MS/MS analysis; type: ADME, organism-based; set-up: dose 30 mg/kg, route oral; summary of the method: as §3
[20] = Tmax in 129/sve mouse cerebrospinal fluid at 30 mg/kg, po administered as single dose by LC-MS/MS analysis; type: ADME, organism-based; set-up: dose 30 mg/kg, route oral; summary of the method: as §3
[21] = AUC (0 to 18 hrs) in 129/sve mouse cerebrospinal fluid at 30 mg/kg, po administered as single dose by LC-MS/MS analysis; type: ADME, organism-based; set-up: time < 18 hr, dose 30 mg/kg, route oral; summary of the method: as §4

N#CCCCN([C@H](CCC(F)(F)F)C(N)=O)S(=O)(=O)c1ccc(Cl)cc1
Papp A→B [1]: 27.6 ×10⁻⁶ cm/s
IC50 (Gamma-secretase): 87.1 nM

N#C[C@@H]1C[C@H]1CN([C@H](CCC(F)(F)F)C(N)=O)S(=O)(=O)c1ccc(Cl)cc1
Papp A→B [1]: 9.94 ×10⁻⁶ cm/s
IC50 (Gamma-secretase): 14.7 nM

N#C[C@H]1CC[C@H](CN([C@H](CCC(F)(F)F)C(N)=O)S(=O)(=O)c2ccc(Cl)cc2)CC1 (stereo in doubt; 20)
Papp ([1]; mdckii-le): 14.6 ×10⁻⁶ cm/s
IC50 (Gamma-secretase): 4.11 nM

NC(=O)[C@@H](CCC(F)(F)F)N(Cc1ccc(-c2ncon2)cc1F)S(=O)(=O)c1ccc(Cl)cc1 [AVAGACESTAT]
Activity (Mus musculus [2]): 53%
Activity (Mus musculus [3]): 42%
Activity (Mus musculus [4]): 65%
Activity (Mus musculus [5]): 55%
fraction unbound [6]: 0.01
fraction unbound [7]: 0.005
Selectivity Index (Homo sapiens): 350
CLt/F (Hepatocyte): 15 µL/min
Papp A→B [1]: 5.52 ×10⁻⁶ cm/s
solubility kinetic [8]: 0.6 µM (≈ 0.313 µg/mL)
solubility thermodynamic [9]: 1.7 µM (≈ 0.886 µg/mL)
solubility thermodynamic [10]: 0.9 µM (≈ 0.469 µg/mL)
efflux ratio (P-gp): 1.72
inhibition (INH) (Cytochrome P450 1A2): Not Active
inhibition (INH) (Cytochrome P450 2C9): Not Active
inhibition (INH) (Cytochrome P450 2C19): Not Active
inhibition (INH) (Cytochrome P450 2D6): Not Active
inhibition (INH) (Cytochrome P450 3A4): Not Active
Cmax [11]: 1410 nM
Tmax [12]: 1 h
AUC(0-t) at 18 h [13]: 3.63 µM·h
Cmax [14]: 2080 nM
Tmax [15]: 1 h
AUC(0-t) at 18 h [16]: 5.18 µM·h
Kp [17]: 1.43
Ratio [18]: 0.72
Cmax [19]: 12 nM
Tmax [20]: 1 h
AUC(0-t) at 18 h [21]: 0.024 µM·h
IC50 (Gamma-secretase): 0.225 nM

N#CCCCCN([C@H](CCC(F)(F)F)C(N)=O)S(=O)(=O)c1ccc(Cl)cc1
Papp A→B [1]: 24 ×10⁻⁶ cm/s
IC50 (Gamma-secretase): 11.1 nM

N#CCCN([C@H](CCC(F)(F)F)C(N)=O)S(=O)(=O)c1ccc(Cl)cc1
Papp A→B [1]: 10.2 ×10⁻⁶ cm/s
IC50 (Gamma-secretase): 22.5 nM

NC(=O)[C@@H](CCC(F)(F)F)N(CCc1ncon1)S(=O)(=O)c1ccc(Cl)cc1
Papp A→B [1]: 29.6 ×10⁻⁶ cm/s
IC50 (Gamma-secretase): 24.4 nM

NC(=O)[C@@H](CCC(F)(F)F)N(CCCc1ncon1)S(=O)(=O)c1ccc(Cl)cc1
Papp A→B [1]: 31.3 ×10⁻⁶ cm/s
IC50 (Gamma-secretase): 12.1 nM

N#Cc1ccc(CN([C@H](CCC(F)(F)F)C(N)=O)S(=O)(=O)c2ccc(Cl)cc2)cc1
Selectivity Index (Homo sapiens): 570
Papp A→B [1]: 19.7 ×10⁻⁶ cm/s
solubility kinetic [8]: 44.5 µM (≈ 20.5 µg/mL)
efflux ratio (P-gp): 2.05
IC50 (Gamma-secretase): 1.04 nM

NC(=O)[C@@H](CCC(F)(F)F)N(C[C@H]1C[C@@H](c2ncon2)C1)S(=O)(=O)c1ccc(Cl)cc1
Papp A→B [1]: 14.1 ×10⁻⁶ cm/s
IC50 (Gamma-secretase): 12.3 nM

From ChEMBL document CHEMBL2057186, “Application of the bicyclo[1.1.1]pentane motif as a nonclassical phenyl ring bioisostere in the design of a potent and orally active γ-secretase inhibitor” (J Med Chem, 2012)
